As usually defined, the MIC is the smallest concentration in the dilution series that meets the test's criterion for growth inhibition. High values mean weaker potency, low ones greater potency.

The text below walks through data of ChEMBL document CHEMBL1671866, “Genotyping as a tool for antibiotic resistance surveillance of Neisseria gonorrhoeae in New Caledonia: evidence of a novel genotype associated with reduced penicillin susceptibility” (2008).

SMILES strings stand for the structures. In brackets after ≈: the same amount, converted by molar mass.

Common to all, as to format: functional
Test [1] deals with Neisseria gonorrhoeae. Put plainly: Antibacterial activity against Neisseria gonorrhoeae harboring KD gene by disk agar diffusion method. In outline:
(§1)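 Clinical N. gonorrhoeae isolates from sexually transmitted infections in New Caledonia, collected over about 3 years. Susceptibility to conventional antibiotics was tested by disk agar diffusion, and beta-lactamase production by nitrocefin discs. Archival chromosomally mediated resistant isolates and WHO reference strains (WHO-C, -G, -L, -M, -O, -P; 07QA-01 to -06) served as controls.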
For orientation: Agar diffusion results depend on both activity and mobility in agar.

In test [2] the test system is Neisseria gonorrhoeae. Put plainly: Antibacterial activity against Neisseria gonorrhoeae harboring wild-type GA and wild-type penA genes by Etest method. The method, boiled down:
(§2)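 Penicillin G MIC (µg/ml) by E-test gradient strip on chocolate agar plus PolyVitex, read where the inhibition zone meets the strip. Test organisms were clinical gonococcal isolates from New Caledonia, grouped by genotype. Archival chromosomally mediated resistant isolates and 12 WHO reference strains served as controls.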

For test [3], the system named is Neisseria gonorrhoeae. Put plainly: Antibacterial activity against Neisseria gonorrhoeae assessed as susceptible isolates by disk agar diffusion method. In outline: (§3)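 Clinical isolates were collected from sexually transmitted infections in New Caledonia over nearly 3 years. They were tested in vitro against conventional antibiotics by disk agar diffusion. Archival chromosomally mediated resistant isolates and 12 reference strains served as controls: WHO-C, -G, -L, -M, -O, -P and 07QA-01 to 07QA-06.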

Test [4] deals with Neisseria gonorrhoeae. Put plainly: Antibacterial activity against Neisseria gonorrhoeae harboring wild-type penA and DA G101D mutant genes by Etest method. The method, boiled down: as §2
Test [5] has as its system Neisseria gonorrhoeae. Put plainly: Antibacterial activity against Neisseria gonorrhoeae harboring GS gene by disk agar diffusion method. In outline: as §1
In test [6] the test system is Neisseria gonorrhoeae. Put plainly: Antibacterial activity against Neisseria gonorrhoeae harboring porB1b and DA G101D mutant genes by disk agar diffusion method. The method, boiled down: as §1
In test [7] the test system is Neisseria gonorrhoeae. Put plainly: Antibacterial activity against Neisseria gonorrhoeae harboring Asp-345a insertion in penA and porB1a genes by Etest method. In outline: as §2
Test [8] concerns Neisseria gonorrhoeae. Put plainly: Antibacterial activity against Neisseria gonorrhoeae harboring ponA L421P mutant gene by disk agar diffusion method. The method, boiled down:
as §1

The subject of test [9] is Neisseria gonorrhoeae. Put plainly: Antibacterial activity against Neisseria gonorrhoeae assessed as intermediate-resistant isolates by disk agar diffusion method. In outline: as §1
Test [10] concerns Neisseria gonorrhoeae. Put plainly: Antibacterial activity against Neisseria gonorrhoeae harboring wild-type penA and porB1a genes by Etest method. In outline: as §2
In test [11] the test system is Neisseria gonorrhoeae. Put plainly: Antibacterial activity against Neisseria gonorrhoeae harboring GS A102S mutant gene by disk agar diffusion method. The method, boiled down:
as §1

The subject of test [12] is Neisseria gonorrhoeae. Put plainly: Antibacterial activity against Neisseria gonorrhoeae harboring Asp-345a insertion in penA and DA G101D mutant genes by Etest method. The method, boiled down: as §2
Test [13] has as its system Neisseria gonorrhoeae. Put plainly: Antibacterial activity against Neisseria gonorrhoeae harboring wild-type penA and GS A102S mutant genes by Etest method. In outline:
as §2

The subject of test [14] is Neisseria gonorrhoeae. Put plainly: Antibacterial activity against Neisseria gonorrhoeae harboring porB1a gene by disk agar diffusion method. In outline:
as §1

Test [15] deals with Neisseria gonorrhoeae. Put plainly: Antibacterial activity against Neisseria gonorrhoeae harboring wild-type ponA gene by disk agar diffusion method. The method, boiled down: as §1
The test system of test [16] is Neisseria gonorrhoeae. Put plainly: Antibacterial activity against Neisseria gonorrhoeae by disk agar diffusion method. In outline:
as §3

The test system of test [17] is Neisseria gonorrhoeae. Put plainly: Antibacterial activity against Neisseria gonorrhoeae harboring wild-type GA and Asp-345a insertion in penA genes by Etest method. The method, boiled down: as §2
In test [18] the test system is Neisseria gonorrhoeae. Put plainly: Antibacterial activity against Neisseria gonorrhoeae harboring wild-type GA gene by disk agar diffusion method. In outline: as §1

`CC1(C)S[C@@H]2[C@H](NC(=O)Cc3ccccc3)C(=O)N2[C@H]1C(=O)O` [PENICILLIN G]: the minimum inhibitory concentration (MIC) is 1 µg/mL (≈ 2.99 µM) against Neisseria gonorrhoeae [1]; 0.017 µg/mL (≈ 0.0508 µM) against Neisseria gonorrhoeae [2]; 0.016 µg/mL (≈ 0.0478 µM) in the test on Neisseria gonorrhoeae [4]; 0.63 µg/mL (≈ 1.88 µM) with Neisseria gonorrhoeae [5]; 0.016 µg/mL (≈ 0.0478 µM) against Neisseria gonorrhoeae [6]; 0.07 µg/mL (≈ 0.209 µM) against Neisseria gonorrhoeae [7]. The MIC worked out at 0.059 µg/mL (≈ 0.176 µM) against Neisseria gonorrhoeae [8]; 0.011 µg/mL (≈ 0.0329 µM) in the test on Neisseria gonorrhoeae [10]; 0.155 µg/mL (≈ 0.464 µM) against Neisseria gonorrhoeae [11]; 0.133 µg/mL (≈ 0.398 µM) against Neisseria gonorrhoeae [12]; 0.156 µg/mL (≈ 0.467 µM) against Neisseria gonorrhoeae [13]; 0.031 µg/mL (≈ 0.0927 µM) against Neisseria gonorrhoeae [14]. Moreover, the MIC with Neisseria gonorrhoeae [15] worked out at 0.067 µg/mL (≈ 0.2 µM); in the test on Neisseria gonorrhoeae [16], 0.064 µg/mL (≈ 0.191 µM); in the test with Neisseria gonorrhoeae [17], 0.081 µg/mL (≈ 0.242 µM); with Neisseria gonorrhoeae [18] it was 0.037 µg/mL (≈ 0.111 µM). Further, the figures for the Activity in the test with Neisseria gonorrhoeae [3] and in the test on Neisseria gonorrhoeae [9] were 60.1% and 39.9%, respectively.
